Data as given in ChEMBL document CHEMBL1129982, “Structure-activity relationships in a series of orally active gamma-hydroxy butenolide endothelin antagonists” (J Med Chem, 1997).

What was measured:
[1] = target: T1, Endothelin-1 receptor (Homo sapiens, UniProt P25101); test: Binding affinity against human cloned endothelin A receptor expressed in LTK-cells; assay type: cell-based
T1 sequence (P25101 whole entry): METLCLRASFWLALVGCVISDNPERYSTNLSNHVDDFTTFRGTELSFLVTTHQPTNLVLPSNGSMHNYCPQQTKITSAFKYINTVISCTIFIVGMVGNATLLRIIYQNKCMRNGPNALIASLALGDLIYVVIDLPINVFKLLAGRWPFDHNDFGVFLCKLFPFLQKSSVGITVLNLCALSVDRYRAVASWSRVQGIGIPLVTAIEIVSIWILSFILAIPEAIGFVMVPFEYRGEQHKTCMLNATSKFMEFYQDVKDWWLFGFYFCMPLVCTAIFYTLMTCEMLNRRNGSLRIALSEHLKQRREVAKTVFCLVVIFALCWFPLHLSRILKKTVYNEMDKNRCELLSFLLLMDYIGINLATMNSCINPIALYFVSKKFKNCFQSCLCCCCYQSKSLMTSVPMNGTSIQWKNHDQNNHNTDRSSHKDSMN
Method in brief: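 Radioligand binding to cloned human ETA (Ltk⁻ cells) and ETB (CHO-K1 cells) receptors. Selectivity expressed as ETB IC50/ETA IC50.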

[2] = target: T2, Endothelin receptor type B (Homo sapiens, UniProt P24530); test: Binding affinity against human cloned Endothelin B receptor expressed in CHO-K1 cells; assay type: cell-based
T2 sequence (P24530 whole entry): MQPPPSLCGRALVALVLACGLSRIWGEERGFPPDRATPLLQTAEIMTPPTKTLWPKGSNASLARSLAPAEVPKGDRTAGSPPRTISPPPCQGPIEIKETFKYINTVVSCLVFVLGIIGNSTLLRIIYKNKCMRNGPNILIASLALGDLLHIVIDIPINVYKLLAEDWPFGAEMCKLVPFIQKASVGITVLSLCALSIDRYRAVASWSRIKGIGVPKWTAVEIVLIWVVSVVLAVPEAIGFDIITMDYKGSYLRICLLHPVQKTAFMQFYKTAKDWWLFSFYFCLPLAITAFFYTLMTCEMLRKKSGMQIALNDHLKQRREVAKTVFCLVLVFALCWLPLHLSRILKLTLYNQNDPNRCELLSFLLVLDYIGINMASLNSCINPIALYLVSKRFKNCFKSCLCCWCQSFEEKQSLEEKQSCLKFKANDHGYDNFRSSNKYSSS
Method in brief: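 Radioligand binding to cloned human ETA (Ltk⁻ cells) and ETB (CHO-K1 cells) receptors. […] Selectivity expressed as ETB IC50/ETA IC50.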

SMILES | IC50 [1] [nM] | IC50 [2] [nM]
COc1ccc(C2(O)OC(=O)C(c3ccc4c(c3)OCO4)=C2Cc2ccc3c(c2)OCO3)cc1 (stereo not drawn) | 16 | 
COc1ccc(C2(OC)OC(=O)C(c3ccc4c(c3)OCO4)=C2Cc2ccccc2)cc1 (stereo not drawn) | 300 | > 25000
COc1ccc(CC2=C(c3ccc(C)cc3)C(=O)OC2(O)c2ccc(OC)cc2)cc1 (stereo not drawn) |  | > 2500
COc1ccc(C2(O)OC(=O)C(c3ccc4c(c3)OCO4)=C2CC2CCCCCC2)cc1 (stereo not drawn) | 35 | 
COc1ccc(C2(O)OC(=O)C(c3ccc4c(c3)OCO4)=C2Cc2cccc(OC)c2)cc1 (stereo not drawn) | 3 | 260
COc1ccc(C2(O)OC(=O)C(c3ccc4c(c3)OCO4)=C2Cc2cccnc2)cc1 (stereo not drawn) | 40 | > 2500
COc1ccc(C2(O)OC(=O)C(c3ccc4c(c3)OCO4)=C2Cc2ccc(OC)c(OC)c2)cc1 (stereo not drawn) | 1.4 | 
COc1ccc(C2OC(=O)C(c3ccc4c(c3)OCO4)=C2Cc2cc(OC)c(OC)c(OC)c2)cc1 (stereo not drawn) |  | > 25000
O=C1OC(O)(c2ccc(OCc3ccccc3)cc2)C(Cc2ccccc2)=C1c1ccc2c(c1)OCO2 (stereo not drawn) | 950 | 
COc1cccc(C2(O)OC(=O)C(c3ccc4c(c3)OCO4)=C2Cc2ccccc2)c1 (stereo not drawn) | 500 | 18000
COc1ccc(C2(O)OC(=O)C(c3ccc4c(c3)OCO4)=C2Cc2ccccc2)cc1OC (stereo not drawn) | 11 | 18000
COc1ccc(C2(OC)OC(=O)C(c3ccc4c(c3)OCO4)=C2Cc2cc(OC)c(OC)c(OC)c2)cc1 (stereo not drawn) | 600 | > 2500
COc1ccc(C2(O)OC(=O)C(c3ccc4c(c3)OCO4)=C2Cc2ccc(O)cc2)cc1 (stereo not drawn) | 8 | > 250
COc1ccc(C2(O)OC(=O)C(c3ccc4c(c3)OCO4)=C2Cc2ccc(Cl)c(Cl)c2)cc1 (stereo not drawn) | 150 | > 2500
COc1ccc(C2(O)OC(=O)C(c3ccc4c(c3)OCO4)=C2Cc2ccc(C)cc2)cc1 (stereo not drawn) |  | > 2500
COc1ccc(C2(O)OC(=O)C(c3ccc4c(c3)OCO4)=C2Cc2cccc(C(F)(F)F)c2)cc1 (stereo not drawn) | 43 | > 2500
COc1ccc(C2(O)OC(=O)C(c3ccc4c(c3)OCO4)=C2Cc2ccc(NC(C)=O)cc2)cc1 (stereo not drawn) | 1.2 | 
COc1ccc(C2(O)OC(=O)C(c3cc(OC)cc(OC)c3)=C2Cc2ccccc2)cc1 (stereo not drawn) | 46 | 5200
COc1ccc(C2(O)OC(=O)C(c3ccc4c(c3)OCO4)=C2Cc2ccccc2)c(OC)c1 (stereo not drawn) | 13 | > 2500
COc1ccc(C2(O)OC(=O)C(c3ccc4c(c3)OCO4)=C2Cc2ccc(N(C)C)cc2)cc1 (stereo not drawn) | 28 | 1800
CCC1=C(c2ccc3c(c2)OCO3)C(=O)OC1(O)c1ccc(OC)cc1 (stereo not drawn) | 320 | 
COc1ccc(C2(O)OC(=O)C(c3ccc4c(c3)OCO4)=C2Cc2ccc(OC)c(OC)c2OC)cc1 (stereo not drawn) | 12 | 2000
CCc1ccc(C2(O)OC(=O)C(c3ccc4c(c3)OCO4)=C2Cc2ccccc2)cc1 (stereo not drawn) | 630 | > 2500
COc1ccc(C2(O)OC(=O)C(c3ccc(OC)c(OC)c3)=C2Cc2ccccc2)cc1 (stereo not drawn) | 70 | 
COc1ccc(C2(O)OC(=O)C(c3cc(OC)c4c(c3)OCO4)=C2Cc2ccccc2)cc1C (stereo not drawn) | 8.2 | 1410
COc1ccc(C2(O)OC(=O)C(c3cc(OC)ccc3OC)=C2Cc2ccccc2)cc1 (stereo not drawn) | 240 | > 2500
COc1ccc(C2(O)OC(=O)C(c3ccc4c(c3)OCO4)=C2Cc2cccc3ccccc23)cc1 (stereo not drawn) | 18 | > 2500
COc1ccc(C2(O)OC(=O)C(c3ccc4c(c3)OCO4)=C2CC2CCCC2)cc1 (stereo not drawn) | 10 | 630
COc1ccc(C2(O)OC(=O)C(c3ccc4c(c3)OCO4)=C2Cc2cccc3c2CCc2ccccc2C3=O)cc1 (stereo not drawn) | 16000 | 10000
